Reference: ChEMBL document CHEMBL1126035, “Selective beta 3-adrenergic agonists of brown adipose tissue and thermogenesis. 1. [4-[2-[(2-Hydroxy-3-phenoxypropyl)amino]ethoxy]phenoxy]acetates” (1992)
Calls of active or inactive are those of the source. No cut-off for these calls is given here.

How the values were obtained:
[1] = Ratio of the dose (D500,peroral administration) elevating the rat heart rate to 500 bpm to the GDP ED50.; assay type: functional
Method in brief: (§1)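 Rats held at 29 °C for 2 weeks, groups of six dosed (sc or po) at the BAT GDP ED50, then at rising multiples of it. Heart rate read 15–30 min after dosing until ≥500 bpm, giving D500; vehicle control group of six. Index = D500 divided by GDP-binding ED50 from cold-adapted rats.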

[2] = target: Beta-3 adrenergic receptor (Rattus norvegicus) (UniProt P26255); test: Inhibition of beta-3 adrenergic receptor GDP binding in rat brown adipose tissue on oral administration relative to isoprenaline; assay type: tissue-based
Method in brief: (§2)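 Rats cold-adapted at 4 °C for 4 days, then kept at 23 °C for 2 days; next day dosed sc or po in 0.45% aqueous NaCl/0.25% w/v Polysorbate 80, 0.1–10 mg kg-1, n=6 per group. Interscapular BAT taken 1 h later, mitochondria by differential centrifugation, GDP binding measured. Expressed relative to isoprenaline sulfate 1 mg kg-1; ED50 by linear regression.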

[3] = target: Beta-3 adrenergic receptor (Rattus norvegicus) (UniProt P26255); test: Dose necessary to produce 50% of the isoprenaline effect to inhibit GDP binding to beta-3 adrenergic receptor in brown adipose tissue(BAT mitochondria) of rats after subcutaneous administration; not active; method in brief: as §2
[4] = Ratio of the dose (D500,subcutaneous administration) elevating the rat heart rate to 500 bpm to the GDP ED50; assay type: functional; method in brief: as §1

Sequence of Beta-3 adrenergic receptor (Rattus norvegicus) (P26255 whole entry): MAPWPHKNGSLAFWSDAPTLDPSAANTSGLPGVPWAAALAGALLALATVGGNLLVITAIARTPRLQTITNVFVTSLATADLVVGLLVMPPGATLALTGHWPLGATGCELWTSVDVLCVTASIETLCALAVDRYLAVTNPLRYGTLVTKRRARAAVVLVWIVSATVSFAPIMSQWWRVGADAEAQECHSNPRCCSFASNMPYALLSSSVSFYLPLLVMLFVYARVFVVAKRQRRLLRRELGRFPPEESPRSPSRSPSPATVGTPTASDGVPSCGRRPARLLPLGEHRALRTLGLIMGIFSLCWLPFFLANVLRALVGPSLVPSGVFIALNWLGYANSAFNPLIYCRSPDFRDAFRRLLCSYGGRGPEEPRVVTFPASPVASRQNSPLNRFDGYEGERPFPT

Row | Structure (SMILES) | ED50 [2] [mg/kg] | ED50 [3] | SI [1] | SI [4]
1 | COC(=O)COc1ccc(OCC(C)NCC(O)COc2ccccc2)cc1.O (centres undefined) |  |  | > 10 | 
2 | O=C(O)COc1ccc(OCCNCC(O)COc2ccccc2)cc1 (centres undefined) | 3.5 |  | > 62 | 
3 | COC(=O)COc1ccc(C(=O)NCCNCC(O)COc2ccccc2)cc1 (centres undefined) |  | inactive |  | 
4 | COC(=O)COc1cccc(OCCNCC(O)COc2ccccc2F)c1.Cl (centres undefined) |  |  | > 10 | 
5 | COC(=O)COc1cccc(OCCNCC(O)COc2ccccc2)c1 (centres undefined) | 5.28 |  | > 10 | 
6 | CCOC(=O)COc1ccc(OCCNCC(O)COc2ccccc2)cc1 (centres undefined) |  |  | > 100 | 
7 | CC(C)OC(=O)COc1ccc(OCCNCC(O)COc2ccccc2)cc1 (centres undefined) |  |  | > 10 | 
8 | COC(=O)c1ccc(CC(C)NCC(O)c2ccccc2)cc1 (centres undefined) | 0.94 |  | > 10 | 
9 | CC(C)NC[C@H](O)COc1ccc(O)cc1 [PRENALTEROL] |  |  |  | < 1
10 | COC(=O)COc1ccc(CC(C)NCC(O)c2cccc(Cl)c2)cc1 (centres undefined) | 0.007 |  | > 100 | 

Second part, led by results:

Row | ED50 [2] [mg/kg] | ED50 [3] | Structure (SMILES) | SI [1] | SI [4]
11 | 0.12 |  | COC(=O)COc1ccc(OCCNCC(O)COc2ccccc2)cc1 (centres undefined) | > 100 | 
12 | 0.45 |  | Cl.O=C(O)COc1ccc(OCCNC[C@H](O)COc2ccccc2)cc1 | > 22 | 
13 | 0.078 |  | COC(=O)COc1ccc(CCNCC(O)COc2ccccc2)cc1 (centres undefined) | > 100 | 
14 | 0.25 |  | CC(C)(C)OC(=O)COc1ccc(OCCNCC(O)COc2ccccc2)cc1 (centres undefined) | > 100 | 
15 | 0.54 |  | COC(=O)COc1ccc(OCCNCC(O)COc2ccccc2F)cc1.Cl (centres undefined) | > 100 | 
